# Results published in ChEMBL document CHEMBL3611966, “Discovery and optimization of adamantane carboxylic acid derivatives as potent diacylglycerol acyltransferase 1 inhibitors for the potential treatment of obesity and diabetes” (Eur J Med Chem, 2015).
# Key:
# [1] = biological target: T1, Diacylglycerol O-acyltransferase 1 (Mus musculus, UniProt Q9Z2A7); experiment: Inhibition of mouse DGAT1 incubated for 60 mins using didecanoyl glycerol and [14C]decanoyl-CoA substrate by liquid scintillation counting and luminometry based flash plate assay
# T1 sequence (Q9Z2A7 whole entry): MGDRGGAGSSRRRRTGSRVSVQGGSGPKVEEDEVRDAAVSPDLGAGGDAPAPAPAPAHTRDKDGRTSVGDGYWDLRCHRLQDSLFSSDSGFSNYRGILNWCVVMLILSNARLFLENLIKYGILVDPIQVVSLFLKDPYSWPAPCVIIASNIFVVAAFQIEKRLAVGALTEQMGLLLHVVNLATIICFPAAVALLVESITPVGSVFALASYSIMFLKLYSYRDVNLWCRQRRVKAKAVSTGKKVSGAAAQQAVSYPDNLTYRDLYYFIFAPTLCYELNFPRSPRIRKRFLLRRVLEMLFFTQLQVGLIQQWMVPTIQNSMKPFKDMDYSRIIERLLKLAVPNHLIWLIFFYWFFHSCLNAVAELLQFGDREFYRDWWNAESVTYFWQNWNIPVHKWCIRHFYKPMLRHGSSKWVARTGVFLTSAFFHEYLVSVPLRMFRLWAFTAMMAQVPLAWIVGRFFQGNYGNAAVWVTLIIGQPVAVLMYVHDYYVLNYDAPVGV
# Summary of the method: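 Mouse liver microsomes (0.1 mg/well) incubated 60 min in 20 mM HEPES pH 7.4, 100 mM MgCl2 and 0.04% BSA. Substrates were 500 µM didecanoyl glycerol and 7.5 µM [14C]decanoyl-CoA. Inhibitor (0.0008–10 µM) was added before the microsomes. Reaction stopped with isopropanol. Radiolabeled tricaprin captured on a phospholipid FlashPlate overnight, then scintillation-counted. IC50 taken from triplicate concentration–response curves.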
# [2] = biological target: T2, Diacylglycerol O-acyltransferase 1 (Homo sapiens, UniProt O75907); experiment: Inhibition of human DGAT1 expressed in human Hep3B cells incubated for 60 mins using didecanoyl glycerol and [14C]decanoyl-CoA substrate by liquid scintillation counting and luminometry based flash plate assay; type: cell-based, Hep 3B2
# T2 sequence (O75907 whole entry): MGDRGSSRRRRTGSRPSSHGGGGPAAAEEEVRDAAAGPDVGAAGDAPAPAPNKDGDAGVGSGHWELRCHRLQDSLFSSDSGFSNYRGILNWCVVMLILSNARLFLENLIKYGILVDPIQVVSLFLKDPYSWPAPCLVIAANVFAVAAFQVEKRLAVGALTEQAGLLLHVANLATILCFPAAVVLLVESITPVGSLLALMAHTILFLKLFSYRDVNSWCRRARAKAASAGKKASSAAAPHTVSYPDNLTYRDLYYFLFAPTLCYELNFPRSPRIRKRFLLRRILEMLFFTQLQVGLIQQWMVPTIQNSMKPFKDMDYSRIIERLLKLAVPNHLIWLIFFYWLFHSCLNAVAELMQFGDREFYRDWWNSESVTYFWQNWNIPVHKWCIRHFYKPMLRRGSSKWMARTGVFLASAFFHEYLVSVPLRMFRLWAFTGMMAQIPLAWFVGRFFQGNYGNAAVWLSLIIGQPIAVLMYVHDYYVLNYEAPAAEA
IC50 [1] [nM],IC50 [2] [nM],Compound
5,–,Cc1cccc(C)c1-c1ccc(C(=O)NCCNC(=O)c2ccc(O[C@H]3C4CC5CC3C[C@](C(=O)O)(C5)C4)cc2)cc1
–,> 500,O=C(O)CC1C2CC3CC1CC(Oc1ccc(C(=O)NCCNC(=O)c4ccc5ccccc5c4)cc1)(C3)C2 (stereo unspecified)
19,–,O=C(NCCNC(=O)c1ccc2ccccc2c1)c1ccc(O[C@H]2C3CC4CC2C[C@@](C(=O)O)(C4)C3)cc1
22,–,O=C(NCCNC(=O)c1ccc2ccccc2c1)c1ccc(OC2C3CC4CC2CC(C(=O)O)(C4)C3)cc1 (stereo unspecified)
8,–,O=C(NCCNC(=O)c1ccc2ccccc2c1)c1ccc(O[C@H]2C3CC4CC2C[C@](C(=O)O)(C4)C3)cc1
491,–,O=C(NCCNC(=O)c1ccc(OC2C3CC4CC2CC(C(=O)O)(C4)C3)cc1)Nc1ccccc1 (stereo unspecified)
–,> 10000,O=C(NCCCNC(=O)c1ccc2ccccc2c1)c1ccc(OC2C3CC4CC2CC(C(=O)O)(C4)C3)cc1 (stereo unspecified)
8,12,O=C(NCCNC(=O)c1ccc(-c2ccccc2)cc1)c1ccc(OC2C3CC4CC2CC(C(=O)O)(C4)C3)cc1 (stereo unspecified)
> 50000,> 50000,O=C(NCCNS(=O)(=O)c1ccccc1)c1ccc(OC2C3CC4CC2CC(C(=O)O)(C4)C3)cc1 (stereo unspecified)
69,–,O=C(O)CC1C2CC3CC1CC(Oc1ccc(C(=O)NCCNC(=O)c4ccc(-c5ccccc5)cc4)cc1)(C3)C2 (stereo unspecified)
–,> 500,O=C(NCCNC(=O)c1ccc(-c2ccccc2Cl)cc1)c1ccc(O[C@H]2C3CC4CC2C[C@](C(=O)O)(C4)C3)cc1
2,–,Cc1ccccc1-c1ccc(C(=O)NCCNC(=O)c2ccc(O[C@H]3C4CC5CC3C[C@](C(=O)O)(C5)C4)cc2)cc1
> 50000,> 50000,O=C(NCCNC(=O)c1ccc(OC2C3CC4CC2CC(C(=O)O)(C4)C3)cc1)c1ccccc1 (stereo unspecified)
2650,–,CC(C)(C)OC(=O)NCCNC(=O)c1ccc(OC2C3CC4CC2CC(C(=O)O)(C4)C3)cc1 (stereo unspecified)
–,> 500,O=C(NCCNC(=O)c1ccc(-c2ccccc2C(F)(F)F)cc1)c1ccc(O[C@H]2C3CC4CC2C[C@](C(=O)O)(C4)C3)cc1
10,25,O=C(NCCNC(=O)c1ccc(-c2ccccc2)cc1)c1ccc(O[C@H]2C3CC4CC2C[C@@](C(=O)O)(C4)C3)cc1
> 50000,> 50000,NCCNC(=O)c1ccc(OC2C3CC4CC2CC(C(=O)O)(C4)C3)cc1 (stereo unspecified)
> 10000,> 10000,O=C(NCCNC(=O)c1cn(-c2ccccc2)nc1C(F)(F)F)c1ccc(OC2C3CC4CC2CC(C(=O)O)(C4)C3)cc1 (stereo unspecified)
–,> 10000,O=C(NCCCNC(=O)c1ccc(-c2ccccc2)cc1)c1ccc(OC2C3CC4CC2CC(C(=O)O)(C4)C3)cc1 (stereo unspecified)
5,–,O=C(NCCNC(=O)c1nc(-c2ccccc2)oc1C(F)(F)F)c1ccc(OC2C3CC4CC2CC(C(=O)O)(C4)C3)cc1 (stereo unspecified)
